Experimental findings from ChEMBL document CHEMBL1817556, “Substituted lactam and cyclic azahemiacetals modulate Pseudomonas aeruginosa quorum sensing” (Bioorg Med Chem, 2011) are described below.

Test [1] deals with T1, Acyl-homoserine-lactone synthase (Pseudomonas aeruginosa (strain ATCC 15692 / PAO1 / 1C / PRS 101 / LMG12228)) (UniProt P33883).
T1 sequence (whole entry): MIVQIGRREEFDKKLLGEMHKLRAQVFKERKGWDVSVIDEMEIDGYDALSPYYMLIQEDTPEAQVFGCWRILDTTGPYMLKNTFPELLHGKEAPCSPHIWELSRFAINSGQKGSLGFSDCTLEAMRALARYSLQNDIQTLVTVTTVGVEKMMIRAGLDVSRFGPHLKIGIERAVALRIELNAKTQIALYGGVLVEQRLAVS
Description: Modulation of Pseudomonas aeruginosa lacZ-fused lasI expressed in Escherichia coli DH5alpha co-expressing pBAD-lasR assessed as 3-oxo-C12-AHL-induced effect at 0.58 mM after 3 hrs by beta-galactosidase assay relative to control. The gist of the method: (§1)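 E. coli DH5α carrying pSC11 (PlasI-lacZ translational fusion) and pJN105L (PBAD-lasR) was grown overnight in LB with ampicillin (100 μg/ml) and gentamicin (15 μg/ml), then diluted to OD600 0.150. Arabinose (0.2% w/v), 3-oxo-C12-AHL (2 μM) and test compound or DMSO were added. Cultures were shaken 3 h at 37 °C. β-Galactosidase activity was read in Miller units and expressed as % of the solvent sample. Triplicates per biological replicate, repeated at least twice; paired two-tailed t-test.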

The target of test [2] is 3-(3-hydroxydecanoyloxy)decanoate synthase (Pseudomonas aeruginosa (strain ATCC 15692 / PAO1 / 1C / PRS 101 / LMG12228)) (UniProt Q51559). The test is described as follows: Modulation of Pseudomonas aeruginosa lacZ-fused rhlA expressed in Escherichia coli DH5alpha co-expressing Ptac-rhlR assessed as C4-AHL-induced effect at 0.58 mM after 4 hrs by beta-galactosidase assay relative to control. The gist of the method: (§2)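 E. coli DH5α carrying pECP61.5 (Ptac-rhlR, PrhlA-lacZ), grown overnight in LB with ampicillin 100 μg/ml and diluted to OD600 0.150. At OD600 1.0, 1 mM IPTG, 2 μM C4-HSL and compound or DMSO were added. Cultures were shaken 4 h at 37 °C, then β-galactosidase was read in Miller units. Activity is % of solvent sample, from triplicates per biological replicate, with at least two repeats.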

For test [3], the target named is T1, Acyl-homoserine-lactone synthase (Pseudomonas aeruginosa (strain ATCC 15692 / PAO1 / 1C / PRS 101 / LMG12228)). Description: Modulation of Pseudomonas aeruginosa lacZ-fused lasI expressed in Escherichia coli DH5alpha co-expressing pBAD-lasR assessed as 3-oxo-C12-AHL-induced effect at 0.77 mM after 3 hrs by beta-galactosidase assay relative to control. The method in brief: as §1

In test [4] the target is 3-(3-hydroxydecanoyloxy)decanoate synthase (Pseudomonas aeruginosa (strain ATCC 15692 / PAO1 / 1C / PRS 101 / LMG12228)) (UniProt Q51559). Description: Modulation of Pseudomonas aeruginosa lacZ-fused rhlA expressed in Escherichia coli DH5alpha co-expressing Ptac-rhlR assessed as C4-AHL-induced effect at 0.39 mM after 4 hrs by beta-galactosidase assay relative to control. The gist of the method:
(§3)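 rhl reporter: E. coli DH5α carrying pECP61.5 (Ptac-rhlR, PrhlA-lacZ) was grown overnight in LB with ampicillin (100 μg/ml) only, then diluted to OD600 0.150. It was induced with 1 mM IPTG, and 2 μM C4-HSL plus compound or DMSO were added at OD600 1.0. Cultures were shaken 4 h at 37 °C. β-Galactosidase activity was read in Miller units as % of the solvent sample. Triplicates per biological replicate, at least two repeats; paired two-tailed t-test.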

Test [5] has as its target T1, Acyl-homoserine-lactone synthase (Pseudomonas aeruginosa (strain ATCC 15692 / PAO1 / 1C / PRS 101 / LMG12228)). The test is described as follows: Modulation of Pseudomonas aeruginosa lacZ-fused lasI expressed in Escherichia coli DH5alpha co-expressing pBAD-lasR assessed as 3-oxo-C12-AHL-induced effect at 0.19 mM after 3 hrs by beta-galactosidase assay relative to control. The method in brief:
as §1

Test [6] shares this target. The test is described as follows: Modulation of Pseudomonas aeruginosa lacZ-fused lasI expressed in Escherichia coli DH5alpha co-expressing pBAD-lasR assessed as 3-oxo-C12-AHL-induced effect at 0.39 mM after 3 hrs by beta-galactosidase assay relative to control. The gist of the method:
as §1

The target in test [7] is 3-(3-hydroxydecanoyloxy)decanoate synthase (Pseudomonas aeruginosa (strain ATCC 15692 / PAO1 / 1C / PRS 101 / LMG12228)) (UniProt Q51559). Description: Modulation of Pseudomonas aeruginosa lacZ-fused rhlA expressed in Escherichia coli DH5alpha co-expressing Ptac-rhlR assessed as C4-AHL-induced effect at 0.77 mM after 4 hrs by beta-galactosidase assay relative to control. The gist of the method: as §2

Test [8] shares this target. The test is described as follows: Modulation of Pseudomonas aeruginosa lacZ-fused rhlA expressed in Escherichia coli DH5alpha co-expressing Ptac-rhlR assessed as C4-AHL-induced effect at 0.19 mM after 4 hrs by beta-galactosidase assay relative to control. The gist of the method: as §3
Test [9] has the same target. The test is described as follows: Modulation of Pseudomonas aeruginosa lacZ-fused rhlA expressed in Escherichia coli DH5alpha co-expressing Ptac-rhlR assessed as C4-AHL-induced effect at 0.78 mM after 4 hrs by beta-galactosidase assay relative to control. The gist of the method: as §2
The target in test [10] is T1, Acyl-homoserine-lactone synthase (Pseudomonas aeruginosa (strain ATCC 15692 / PAO1 / 1C / PRS 101 / LMG12228)). Description: Modulation of Pseudomonas aeruginosa lacZ-fused lasI expressed in Escherichia coli DH5alpha co-expressing pBAD-lasR assessed as 3-oxo-C12-AHL-induced effect at 0.78 mM after 3 hrs by beta-galactosidase assay relative to control. The gist of the method:
as §1

Test [11] has the same target. Description: Modulation of Pseudomonas aeruginosa lacZ-fused lasI expressed in Escherichia coli DH5alpha co-expressing pBAD-lasR assessed as 3-oxo-C12-AHL-induced effect at 0.92 mM after 3 hrs by beta-galactosidase assay relative to control. The gist of the method:
as §1

Test [12] has the same target. The test is described as follows: Modulation of Pseudomonas aeruginosa lacZ-fused lasI expressed in Escherichia coli DH5alpha co-expressing pBAD-lasR assessed as 3-oxo-C12-AHL-induced effect at 0.23 mM after 3 hrs by beta-galactosidase assay relative to control. The method in brief: as §1
In test [13] the target is 3-(3-hydroxydecanoyloxy)decanoate synthase (Pseudomonas aeruginosa (strain ATCC 15692 / PAO1 / 1C / PRS 101 / LMG12228)) (UniProt Q51559). The test is described as follows: Modulation of Pseudomonas aeruginosa lacZ-fused rhlA expressed in Escherichia coli DH5alpha co-expressing Ptac-rhlR assessed as C4-AHL-induced effect at 0.23 mM after 4 hrs by beta-galactosidase assay relative to control. The gist of the method: as §3

Test [14] shares this target. Description: Modulation of Pseudomonas aeruginosa lacZ-fused rhlA expressed in Escherichia coli DH5alpha co-expressing Ptac-rhlR assessed as C4-AHL-induced effect at 0.92 mM after 4 hrs by beta-galactosidase assay relative to control. The gist of the method: as §2
For test [15], the target named is T1, Acyl-homoserine-lactone synthase (Pseudomonas aeruginosa (strain ATCC 15692 / PAO1 / 1C / PRS 101 / LMG12228)). Description: Modulation of Pseudomonas aeruginosa lacZ-fused lasI expressed in Escherichia coli DH5alpha co-expressing pBAD-lasR assessed as 3-oxo-C12-AHL-induced effect at 0.46 mM after 3 hrs by beta-galactosidase assay relative to control. The gist of the method: as §1

The target of test [16] is 3-(3-hydroxydecanoyloxy)decanoate synthase (Pseudomonas aeruginosa (strain ATCC 15692 / PAO1 / 1C / PRS 101 / LMG12228)) (UniProt Q51559). The test is described as follows: Modulation of Pseudomonas aeruginosa lacZ-fused rhlA expressed in Escherichia coli DH5alpha co-expressing Ptac-rhlR assessed as C4-AHL-induced effect at 0.69 mM after 4 hrs by beta-galactosidase assay relative to control. The gist of the method:
as §2

Test [17] concerns the target T1, Acyl-homoserine-lactone synthase (Pseudomonas aeruginosa (strain ATCC 15692 / PAO1 / 1C / PRS 101 / LMG12228)). The test is described as follows: Modulation of Pseudomonas aeruginosa lacZ-fused lasI expressed in Escherichia coli DH5alpha co-expressing pBAD-lasR assessed as 3-oxo-C12-AHL-induced effect at 0.69 mM after 3 hrs by beta-galactosidase assay relative to control. The method in brief:
as §1

The target in test [18] is 3-(3-hydroxydecanoyloxy)decanoate synthase (Pseudomonas aeruginosa (strain ATCC 15692 / PAO1 / 1C / PRS 101 / LMG12228)) (UniProt Q51559). The test is described as follows: Modulation of Pseudomonas aeruginosa lacZ-fused rhlA expressed in Escherichia coli DH5alpha co-expressing Ptac-rhlR assessed as C4-AHL-induced effect at 0.46 mM after 4 hrs by beta-galactosidase assay relative to control. The method in brief:
as §3

As to `CCCCCCCCCSC[C@@H]1CCC(O)N1` (mixture of isomers), the Activity in test [1] was 57%; in test [2], 100%; in test [3] it was 47%; in test [4], 80%; in [5] it was 74%; in [6], 65%. The Activity in test [7] was 99%; in test [8], 93%.
`CCCCCCCCCSC[C@@H]1CCC(=O)N1`: the Activity in test [1] is 18%; in test [2] it was 108%; in [4] it was 115%; in test [5], 72%; in test [9] it was 137%; in [10], 6%. The Activity stood at 26% in [6] and 95% in [8].
Regarding `CCCCCCSC[C@@H]1CCC(O)N1` (mixture of isomers), the Activity in [11] is 0%; in [12], 109%; in test [13], 26%; in [14], 0%; in test [15], 0%; in test [16] it was 0%. In addition, the values for the Activity in test [17] and in test [18] were 0% and 0.2%, respectively.
